ChEMBL document CHEMBL1155856, “Synthesis and anti-inflammatory activity of 2-(2-aroylaroxy)-4,6-dimethoxy pyrimidines” (Bioorg Med Chem Lett, 2008)
The source made the active and inactive calls. The rule behind the calls is not given here.

How the values were obtained:
Rattus norvegicus [1] = experiment: Antiinflammatory activity against carrageenan-induced acute paw edema in albino rat assessed as reduction of edema at 20 mg/kg, po after 3 hrs relative to control; format: functional
In short: (§1)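 Groups of five rats (125–160 g) dosed with test compound; 30 min later 0.2 mL of 1% carrageenan in 0.9% NaCl injected subcutaneously into the plantar aponeurosis of the hind paw. Paw volume read by water plethysmometer at baseline and at 3 h. Mean increase compared with carrageenan-only control group (five rats); % inhibition = (1 − Gt/Gc) × 100.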

Rattus norvegicus [2] = experiment: Antiinflammatory activity against carrageenan-induced acute paw edema in albino rat assessed as reduction of edema at 40 mg/kg, po after 3 hrs relative to control; format: functional; in short: as §1
Rattus norvegicus [3] = experiment: Antiinflammatory activity against carrageenan-induced acute paw edema in albino rat assessed as reduction of edema at 80 mg/kg, po after 3 hrs relative to control; format: functional; in short: as §1
Rattus norvegicus [4] = experiment: Toxicity in albino rat with hyperemia assessed as ulcerogenic activity at 100 mg/kg, po after 5 hrs; format: organism-based; design: dose 100 mg/kg, route oral; details: in vivo
In short: (§2)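 Groups of 10 rats (200–230 g) fasted 24 h, then given an oral dose of test compound; controls undosed. Killed 5 h after dosing. Stomach and small intestine examined under microscope for hyperaemia, epithelial shedding, petechiae, frank haemorrhage, and erosion or discrete ulceration with or without perforation; scored as % of animals affected.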

Rattus norvegicus [5] = experiment: Toxicity in albino rat with hyperemia assessed as ulcerogenic activity at 200 mg/kg, po after 5 hrs; format: organism-based; design: dose 200 mg/kg, route oral; details: in vivo; in short: as §2
Rattus norvegicus [6] = experiment: Toxicity in albino rat with hyperemia assessed as ulcerogenic activity at 400 mg/kg, po after 5 hrs; format: organism-based; design: dose 400 mg/kg, route oral; details: in vivo; in short: as §2
Rattus norvegicus [7] = experiment: Toxicity in albino rat assessed as ulcerogenic activity at 100 mg/kg, po after 5 hrs; format: organism-based; design: dose 100 mg/kg, route oral; details: in vivo; in short: as §2
Rattus norvegicus [8] = experiment: Toxicity in albino rat assessed as ulcerogenic activity at 200 mg/kg, po after 5 hrs; format: organism-based; design: dose 200 mg/kg, route oral; details: in vivo; in short: as §2
Rattus norvegicus [9] = experiment: Toxicity in albino rat assessed as ulcerogenic activity at 400 mg/kg, po after 5 hrs; format: organism-based; design: dose 400 mg/kg, route oral; details: in vivo; in short: as §2
Oryctolagus cuniculus = species on record: Oryctolagus cuniculus; experiment: Inhibition of rabbit distal colon cyclooxygenase at 10 uM
In short: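 Microsomal fraction from rabbit distal colon mucosa, homogenized and washed in 0.1 M Tris pH 8.0, used fresh. Preincubated with test agent 10 min at 37 °C in Tris-HCl pH 8.0 with 2 mM reduced glutathione, 5 mM L-tryptophan and 1 µM hematin. Then 20 µM arachidonic acid with trace [1-14C]arachidonate added, 5 min at 37 °C. Stopped with cold ether/methanol/0.2 M citric acid. PGE2 separated by RP-HPLC and counted by scintillation; inhibition vs paired controls.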

[10] = biological target: Phospholipase A2 (Rattus norvegicus) (UniProt P04055); experiment: Inhibition of rat PLA2 using [14C]oleate labeled autoclaved Escherichia coli at 10 ug
In short: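 Enzyme amount set for 10–15% hydrolysis over 60 min at 37 °C. Stopped with 2.0 N HCl plus fatty-acid-free BSA, centrifuged at 20,000g for 5 min. Released [14C]oleic acid in the supernatant counted by liquid scintillation.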

[11] = Toxicity in po dosed albino mouse; format: organism-based; details: in vivo, read-out: ALD50
In short: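 Albino mice (25–30 g), in groups of 10, were given test compound at several dose levels. Percent mortality in each group was recorded 24 h after dosing. The approximate 50% lethal dose (ALD50) was calculated by Smith's method.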

Rattus norvegicus [12] = experiment: Antiinflammatory activity against carrageenan-induced acute paw edema in po dosed albino rat assessed as reduction of edema; format: functional; in short: as §1

Phospholipase A2 (Rattus norvegicus), sequence (P04055 whole entry): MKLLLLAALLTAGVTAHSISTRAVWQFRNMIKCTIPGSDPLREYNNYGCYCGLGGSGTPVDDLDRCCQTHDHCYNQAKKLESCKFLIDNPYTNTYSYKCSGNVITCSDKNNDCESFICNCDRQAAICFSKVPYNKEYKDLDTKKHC

| SMILES | inhibition in vivo at 20 mg/kg (Rattus norvegicus [1]) [%] | inhibition in vivo at 40 mg/kg (Rattus norvegicus [2]) [%] | inhibition in vivo at 80 mg/kg (Rattus norvegicus [3]) [%] | Activity (Rattus norvegicus [4]) [%] | Activity (Rattus norvegicus [5]) [%] | Activity (Rattus norvegicus [6]) [%] | Activity (Rattus norvegicus [7]) [%] | Activity (Rattus norvegicus [8]) [%] | Activity (Rattus norvegicus [9]) [%] | inhibition (Oryctolagus cuniculus) [%] | inhibition [10] [%] | LD50 [11] [mg/kg] | ED50 (Rattus norvegicus [12]) [mg/kg] | Activity (Oryctolagus cuniculus) |
| --- | --- | --- | --- | --- | --- | --- | --- | --- | --- | --- | --- | --- | --- | --- |
| CC(=O)Oc1ccccc1C(=O)O [ASPIRIN] | 29.9 | 38.8 | 61.4 | 30 | 60 | 90 | 80 | 90 | 90 | 99 | 90 |  |  |  |
| COc1cc(OC)nc(Oc2ccc(Cl)cc2C(=O)c2ccc(Cl)cc2)n1 | 13.4 | 29.5 | 58.7 | 40 | 60 | 100 | 10 | 20 | 40 | 20 | 40 | > 1000 | 78.3 |  |
| COc1cc(OC)nc(Oc2ccc(F)cc2C(=O)c2ccc(Cl)cc2)n1 | 29.9 | 48.6 | 88.6 | 30 | 60 | 90 | 10 | 20 | 12 |  | 60 | > 1000 | 51.2 | inactive |
| COc1cc(OC)nc(Oc2ccc(C)cc2C(=O)c2ccc(C)cc2)n1 | 20.2 | 45.8 | 55.3 | 50 | 70 | 100 | 20 | 30 | 40 | 87 | 10 | > 1000 | 60.2 |  |
| COc1cc(OC)nc(Oc2ccc(F)cc2C(=O)c2ccc(C)cc2)n1 | 19.4 | 29.1 | 58.2 | 70 | 90 | 100 | 10 | 20 | 40 | 40 | 20 | > 1000 | 62.5 |  |
| COc1cc(OC)nc(Oc2ccc(C)cc2C(=O)c2ccc(Cl)cc2)n1 | 11.5 | 21.5 | 45.5 | 20 | 40 | 60 | 40 | 50 | 80 |  | 80 | > 1000 | 77.5 | inactive |
| COc1cc(OC)nc(Oc2ccc(Br)cc2C(=O)c2ccc(Cl)cc2)n1 | 13.7 | 33.2 | 57.7 | 50 | 70 | 90 | 5 | 10 | 15 | 70 | 30 | > 1000 | 77.2 |  |
| CCCCC1C(=O)N(c2ccccc2)N(c2ccccc2)C1=O [PHENYLBUTAZONE] | 29.6 | 34.1 | 51.9 | 30 | 60 | 90 | 30 | 60 | 90 | 89 | 85 |  |  |  |
